For data set [1], the system named is BT-474. Put plainly: Growth inhibition assay, BT-474. The format is cell-based. The note with it: Homo sapiens, BT-474, 72 h, read-out: GI50 (nmol/L), mean ± SD. The procedure, abridged: (§1)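 Cell lines were STR-authenticated; MCF10A lines stably express mutant HER2. Test compounds were dissolved in DMSO and added to the cells. Growth was assessed 3 days after treatment, and GI50 was derived as the mean of three independent experiments.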

Data set [2] has as its system NCI-N87. Put plainly: Growth inhibition assay, NCI-N87. The format is cell-based. The note with it: Homo sapiens, NCI-N87, 72 h, read-out: GI50 (nmol/L), mean ± SD. The procedure, abridged:
as §1

Data set [3] concerns MCF10A_HER2/insYVMA. The data set can be described thus: Growth inhibition assay, MCF10A_HER2/insYVMA. The note with it: Homo sapiens, 72 h, read-out: GI50 (nmol/L), mean ± SD. The format is cell-based. Summed up: as §1
In data set [4] the test system is NCI-H1781. Put plainly: Growth inhibition assay, NCI-H1781. The format is cell-based. The note with it: Homo sapiens, NCI-H1781, 72 h, read-out: GI50 (nmol/L), mean ± SD. The procedure, abridged: as §1
The test system of data set [5] is A-431. The data set can be described thus: Growth inhibition assay, A-431. The format is cell-based. Particulars: Homo sapiens, A-431, 72 h, read-out: GI50 (nmol/L), mean ± SD. Summed up: as §1
Data set [6] has as its system NCI-H1975. The data set can be described thus: Growth inhibition assay, NCI-H1975. In kind it is cell-based. The note with it: Homo sapiens, NCI-H1975, 72 h, read-out: GI50 (nmol/L), mean ± SD.
Data set [7] relates to NCI-H460. Put plainly: Growth inhibition assay, NCI-H460. The format is cell-based. Particulars: Homo sapiens, NCI-H460, 72 h, read-out: GI50 (nmol/L), mean ± SD.
The conditions of data set [8]: in rodents, cited from earlier work.
The test system of data set [9] is HCC827. Put plainly: Growth inhibition assay, HCC827. The format is cell-based. The note with it: Homo sapiens, HCC827, 72 h, read-out: GI50 (nmol/L), mean ± SD.
For data set [10], the system named is NCI-H1975 EGFR D770_N771insSVD. The data set can be described thus: Growth inhibition assay, NCI-H1975 EGFR D770_N771insSVD. Particulars: Homo sapiens, NCI-H1975, 72 h, read-out: GI50 (nmol/L), mean ± SD. The format is cell-based.
Data set [11] has as its system NIH/3T3_EGFR vIII. The data set can be described thus: Growth inhibition assay, NIH/3T3_EGFR vIII. In kind it is cell-based. The note with it: 72 h, read-out: GI50 (nmol/L), mean ± SD.
For data set [12], the system named is HER2/HER3 signaling in SK-BR-3 cell line. The data set can be described thus: Western blot of HER2 signaling pathway in SK-BR-3 cells. In kind it is cell-based. (Immunoblotting shows a protein as a band on a membrane.)

Like-named read-outs stand apart in the source and are kept apart here.

Take `CN(C)C/C=C/C(=O)Nc1cc2c(Nc3ccc(F)c(Cl)c3)ncnc2cc1O[C@H]1CCOC1` [Afatinib, afatinib]: the GI50 in [1] stood at 2.42 ± 2.34 nmol/L; in data set [2], 1.47 ± 0.81 nmol/L; in data set [3], 102 ± 17 nmol/L; in data set [4] it was 13.8 ± 8.7 nmol/L; in data set [5], 9.33 ± 0.72 nmol/L; in data set [6], 108 ± 40 nmol/L. Also, the GI50 in data set [7] is above 1000 nmol/L. For the same molecule, in data set [8] (no reference given), the “Kp,uu,brain” value was 0.0062.
Turning to `CS(=O)(=O)CCNCc1ccc(-c2ccc3ncnc(Nc4ccc(OCc5cccc(F)c5)c(Cl)c4)c3c2)o1` [Lapatinib], the GI50 in data set [2] was 16.7 ± 10 nmol/L; in data set [3], above 1000 nmol/L; in [4], 576 ± 282 nmol/L; in data set [5] it was 424 ± 29 nmol/L; in data set [9], 679 ± 211 nmol/L; in data set [6], above 1000 nmol/L. Further, the GI50 in data set [10], in data set [11] and in data set [7] was above 1000 nmol/L throughout. In addition, the “phosphorylation of HER2, HER3, and their downstream proteins” value in data set [12] is reported as “inhibited”. In addition, the “phosphorylation of HER3 and its downstream targets, AKT and ERK, at 48 h” value in data set [12] is listed as “increased”.
Turning to `CCOc1cc2ncc(C#N)c(Nc3ccc(OCc4ccccn4)c(Cl)c3)c2cc1NC(=O)/C=C/CN(C)C` [Neratinib, neratinib], the GI50 was 1.03 ± 0.69 nmol/L in [1]; 0.946 ± 0.771 nmol/L in data set [2]; 84.3 ± 9 nmol/L in [3]; 15.4 ± 5.9 nmol/L in [4]; 35.8 ± 9.7 nmol/L in data set [5]; 292 ± 187 nmol/L in [9]. The GI50 came to 236 ± 147 nmol/L in data set [6], 130 ± 60 nmol/L in data set [10], 114 ± 72 nmol/L in data set [11] and 860 ± 67 nmol/L in data set [7].
On to `C=CC(=O)Nc1cc(Nc2nccc(-c3cn(C)c4ccccc34)n2)c(OC)cc1N(C)CCN(C)C` [Osimertinib, osimertinib], for which the GI50 in data set [1] is 15.4 ± 12 nmol/L; in data set [2], 13.5 ± 8.3 nmol/L; in data set [3], above 1000 nmol/L; in data set [4] it was 82 ± 10 nmol/L; in data set [5], […]; in data set [9] it was 13.6 ± 10 nmol/L. For the same molecule, the GI50 in data set [6] is […]; in data set [10], 154 ± 55 nmol/L; in [11], 253 ± 56 nmol/L; in data set [7], above 1000 nmol/L. In [8], the “Kp,uu,brain” value is given as “approximately 0.21”.

Values taken from article PMC9899605 (Cancer Science, 2022).
